{"data": "Measured values gathered from unrelated publications", "target": "Serine/threonine-protein kinase A-Raf (ARAF, Homo sapiens, UniProt P10398)", "Residues used in one study (P10398 1-606)": "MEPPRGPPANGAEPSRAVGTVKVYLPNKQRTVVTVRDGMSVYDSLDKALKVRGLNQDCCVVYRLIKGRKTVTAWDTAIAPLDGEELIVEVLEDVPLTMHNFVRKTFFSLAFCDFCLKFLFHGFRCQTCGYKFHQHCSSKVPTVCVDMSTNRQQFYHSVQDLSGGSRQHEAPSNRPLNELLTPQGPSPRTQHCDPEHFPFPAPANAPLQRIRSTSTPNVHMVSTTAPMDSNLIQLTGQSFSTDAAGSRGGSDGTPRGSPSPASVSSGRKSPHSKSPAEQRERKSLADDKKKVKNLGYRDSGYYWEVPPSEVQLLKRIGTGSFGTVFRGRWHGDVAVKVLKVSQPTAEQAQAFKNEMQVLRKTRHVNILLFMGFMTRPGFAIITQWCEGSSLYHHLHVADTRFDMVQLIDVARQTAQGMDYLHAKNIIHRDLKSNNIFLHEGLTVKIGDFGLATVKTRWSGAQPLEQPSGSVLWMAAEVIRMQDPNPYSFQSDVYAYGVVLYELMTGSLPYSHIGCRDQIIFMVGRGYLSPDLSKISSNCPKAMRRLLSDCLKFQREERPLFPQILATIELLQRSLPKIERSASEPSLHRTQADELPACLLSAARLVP", "note": "Protocols differ between the studies behind these lines."}
{"Structure (SMILES)": "CCN1CCN(Cc2ccc(NC(=O)c3ccc(C)c(Oc4ccnc5[nH]ccc45)c3)cc2C(F)(F)F)CC1", "effect on": "target engagement in cells", "mode": "inhibitor", "technique": "chemoproteomics", "cells": "A-375", "tested at": "5 µM", "measurement": "inhibition", "result": "-85.6%"}
{"Structure (SMILES)": "O=C(Nc1cnn(-c2csc(C(=O)NC3COC3)c2)c1)Nc1c(F)cccc1Cl", "effect on": "enzyme activity", "mode": "inhibitor", "tested at": "5 µM", "measurement": "remaining activity", "result": "94.4%"}
{"Structure (SMILES)": "CNC(=O)c1cc(Oc2ccc(NC(=O)Nc3ccc(Cl)c(C(F)(F)F)c3)cc2)ccn1", "effect on": "cell-free assay", "tested at": "0.5 µM", "measurement": "remaining signal", "result": "7.04%"}
{"Structure (SMILES)": "COc1cccc2c(NCc3ccccc3)nc(-n3c(N)nc4ccccc43)nc12", "effect on": "target engagement in cells", "mode": "inhibitor", "technique": "chemoproteomics", "tested at": "20 mM", "measurement": "inhibition", "result": "-7.3%"}
{"Structure (SMILES)": "CC(C)(O)[C@H]1CC[C@H](Nc2ccc3ncc(-c4cccc(C(F)(F)F)c4)n3n2)CC1", "effect on": "enzyme activity", "mode": "inhibitor", "tested at": "1 µM", "measurement": "remaining activity", "result": "96.9%"}
{"Structure (SMILES)": "COc1cc(Cl)c(C(=O)N[C@@H](CN[C@H]2CC[C@@H](N)CC2)Cc2ccc(C#N)cc2)cc1-c1ccc(CN[C@H](C)c2ccc(C)cc2)o1", "effect on": "enzyme activity", "mode": "inhibitor", "tested at": "1 µM", "measurement": "remaining activity", "result": "101%"}
{"Structure (SMILES)": "CCCCNc1ncc2c(-c3ccc(F)cc3)nn(C[C@H]3CC[C@H](N)CC3)c2n1", "effect on": "target engagement in cells", "mode": "inhibitor", "technique": "chemoproteomics", "tested at": "20 mM", "measurement": "inhibition", "result": "32.9%"}
{"Structure (SMILES)": "CN1CC(Oc2cnc(C#N)cc2-c2ccn3nc(NC(=O)C4CC4)cc3c2)C1", "effect on": "enzyme activity", "mode": "inhibitor", "tested at": "1 µM", "measurement": "inhibition", "result": "1%"}
{"Structure (SMILES)": "O=C1NC(=O)c2cc(Nc3ccc(F)cc3)c(Nc3ccc(F)cc3)cc21", "effect on": "cell-free assay", "tested at": "0.5 µM", "measurement": "remaining signal", "result": "90.7%"}
{"Structure (SMILES)": "Cc1sc(C(=O)NC2COC2)cc1-n1cc(NC(=O)Nc2c(F)cccc2Cl)cn1", "effect on": "enzyme activity", "mode": "inhibitor", "tested at": "10 µM", "measurement": "remaining activity", "result": "84.1%"}
{"Structure (SMILES)": "CCN1CCN(Cc2ccc(NC(=O)c3ccc(C)c(/C=C/c4cnc5[nH]ccc5c4OC)c3)cc2C(F)(F)F)CC1", "effect on": "target engagement in cells", "mode": "inhibitor", "technique": "chemoproteomics", "cells": "A-375", "tested at": "0.5 µM", "measurement": "inhibition", "result": "-68.8%"}
{"Structure (SMILES)": "Cc1cc(NC(=O)c2cccc3cc(-c4cccc5[nH]nc(N)c45)ccc23)ccc1F", "effect on": "enzyme activity", "mode": "inhibitor", "tested at": "0.1 µM", "measurement": "activity vs control", "result": "98%"}
